The record followed here is PubChem BioAssay AID2237 (Johns Hopkins Ion Channel Center, 2010).

The campaign covered roughly 310,000 compounds. About 1,500 (0.48%) were called active.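 How the source made its calls: active means B-score above 5 SD of library B-scores, and initial fluorescence ratio not above library mean plus 5 SD; inactive means the rest.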 Many of the other results were omitted from the sample, so actives are more common in it than they were.

Short transient receptor potential channel 4 (Mus musculus), sequence (Q9QUQ5 whole entry, looked up): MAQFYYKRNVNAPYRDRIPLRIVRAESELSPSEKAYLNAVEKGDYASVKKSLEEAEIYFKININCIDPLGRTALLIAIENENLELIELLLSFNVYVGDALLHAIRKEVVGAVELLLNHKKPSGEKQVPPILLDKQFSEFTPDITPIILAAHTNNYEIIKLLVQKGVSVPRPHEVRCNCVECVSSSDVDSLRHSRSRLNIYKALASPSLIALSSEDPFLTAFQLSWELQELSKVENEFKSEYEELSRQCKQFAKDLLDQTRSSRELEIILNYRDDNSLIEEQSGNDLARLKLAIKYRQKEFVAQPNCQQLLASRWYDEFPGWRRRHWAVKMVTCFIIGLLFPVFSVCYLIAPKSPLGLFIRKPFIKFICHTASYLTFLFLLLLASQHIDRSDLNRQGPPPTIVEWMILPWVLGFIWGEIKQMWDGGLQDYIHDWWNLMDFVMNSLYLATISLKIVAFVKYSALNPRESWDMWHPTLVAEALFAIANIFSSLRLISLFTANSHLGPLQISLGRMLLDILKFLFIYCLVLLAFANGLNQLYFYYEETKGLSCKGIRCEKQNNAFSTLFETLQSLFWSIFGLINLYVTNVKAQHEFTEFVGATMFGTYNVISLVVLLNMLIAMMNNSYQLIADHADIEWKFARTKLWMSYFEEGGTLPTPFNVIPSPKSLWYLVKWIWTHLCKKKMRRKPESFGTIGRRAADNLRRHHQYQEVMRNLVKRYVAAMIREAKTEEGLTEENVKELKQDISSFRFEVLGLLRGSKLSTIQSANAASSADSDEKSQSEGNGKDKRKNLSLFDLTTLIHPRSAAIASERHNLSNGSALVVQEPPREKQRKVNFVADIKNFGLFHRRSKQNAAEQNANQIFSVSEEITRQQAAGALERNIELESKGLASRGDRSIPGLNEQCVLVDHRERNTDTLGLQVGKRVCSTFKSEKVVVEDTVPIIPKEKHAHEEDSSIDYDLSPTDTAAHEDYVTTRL

This assay has as its target Short transient receptor potential channel 4 (Mus musculus) (UniProt Q9QUQ5). Kind of assay: TRPC4 cation channel opening, calcium rise – Fluo4 calcium, HEK293 TRPC4beta/mu-opioid cells, primary screen (AID 2237).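 On B-score: positive B-score marks a calcium rise read as TRPC4 activation.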 The following applies: Fluo4 calcium fluorescence, at 10 µM; hits give high values. In outline: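 Assay system – TRPC4beta and mu-opioid receptor HEK293 stable cells · Measured by – Fluo4 fluorescence, kinetic · Schedule – dye loading 45 min room temperature, 110 s kinetic read · Read-out – B-scored integrated calcium fluorescence ratio · Controls – buffer and maximal DAMGO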
As to `COn1c(-c2ccc(Cl)cc2Cl)nc2ncccc21`, the B-score result was “inactive”. As to `COc1ccc(C(=O)C2CCCN(Cc3cccn3-c3ccccn3)C2)c(C)c1` (centres undefined), the B-score entry was “inactive”. The value for `COCCCNC(=O)CNC(=O)c1nn(-c2ccc(OC)cc2)c(=O)c2ccccc12` was “inactive”; that for `CCCc1ccc(OCCNC(=O)c2ccco2)cc1` was “inactive”; that for `O=C(CNS(=O)(=O)c1ccc(Br)s1)N1CCN(C(=O)c2ccco2)CC1` was “inactive”. `CC(C)(C)[C@H]1C=C(C(=O)NCc2ccccc2)O[C@@H](OCc2ccc(CO)cc2)C1`: the B-score was 136 (active). `CCCC(=O)NC(C)C(c1cccs1)N1CCN(c2ccccc2)CC1` (centres undefined): the B-score is 87 (active).

For the compound `CCOc1ccc(NS(=O)(=O)c2ccc(C(=O)NCC(c3ccccc3OC)N3CCCC3)cc2)cc1` (centres undefined), the B-score result is “inactive”. Regarding `O=C(NCc1ccccc1)C1=C[C@@H](c2ccc(C(F)(F)F)cc2)C[C@@H](OCc2ccc(CO)cc2)O1`, the B-score result was “inactive”.

As to `COc1ccc(C(=O)NC(=S)NC2CCCCC2)cc1`, the B-score entry was “inactive”. Consider `CN(CC(=O)Nc1ccccc1Cl)C(=O)COc1cccc2c1OC(C)(C)C2`, for which the B-score entry is “inactive”.

For `COc1cc(C(=O)Nn2c(CC(C)C)nc3ccccc3c2=O)cc(OC)c1OC`, the B-score entry is “inactive”.

`CCCc1ccc(OCC(O)CN2CCN(CCO)CC2)cc1` (centres undefined): the B-score result is “inactive”. With `COc1ccc2c(c1)OC(O)(C(F)(F)C(F)F)CC2=O` (centres undefined) the figure was 82 (active); with `Cc1ccc(-n2[nH]c(C)c(/C=N/N3C(=O)c4cccc5cccc(c45)C3=O)c2=O)cc1`, 131 (active). The value for `COCC(=O)Nc1ccc(Br)cc1` was “inactive”; that for `CCCOC1CCCN(Cc2cn(C)nc2-c2ccccc2F)C1` (centres undefined) was “inactive”. Take `Cc1ccc(C(=O)NCC(=O)OCC(=O)NC2CCCCCCC2)cc1`: the B-score entry was “inactive”. With `Cc1cc(N2CCN(c3ccc(F)cc3)CC2)n2ncnc2n1` the entry was “inactive”; with `COc1ccccc1/C=N/N1CCN(Cc2ccccc2Cl)CC1`, “inactive”. With `COc1ccc(-c2cc(=O)oc3cc(OC(C)C(=O)NCC4CCC(C(=O)O)CC4)ccc23)cc1` (centres undefined) the entry was “inactive”; with `COC(=O)CC1=NN(c2nc(C)cc(C)n2)C(=O)C1`, “inactive”. With `Cc1cc(-c2ccc(C)c(S(=O)(=O)NCCCN(Cc3ccccc3)C(C)C)c2)on1` the figure was 127 (active); with `Clc1ccc(COn2c(-c3ccc(Cl)cc3Cl)nc3ncccc32)cc1`, 80 (active). As for `COc1cc(CN2CCCC(C(=O)c3ccc(SC)cc3)C2)cc(Cl)c1O` (centres undefined), the B-score result was “inactive”.

Regarding `COc1ccc(-c2nn(-c3ccccc3)cc2C(=O)Nc2nc(CC(C)=O)ns2)cc1`, the B-score entry is “inactive”. On to `CCOC(=O)C1(CC2CCCCO2)CCN(Cc2nc(-c3cccs3)oc2C)CC1` (centres undefined), for which the B-score is 73 (active). Turning to `COC(=O)c1cc(N2CCNCC2)nc2ccccc12`, the B-score was 87 (active). Consider `CN(C)CCCN(C(=O)c1ccc(S(=O)(=O)N2CCCCCC2)cc1)c1nc2ccc(Br)cc2s1`, for which the B-score entry is “inactive”.

Turning to `O=C(NCc1ccccc1)C1=C[C@@H](C2CCCCC2)C[C@@H](OCc2ccc(CO)cc2)O1`, the B-score is 151 (active). The value for `CCOc1ccccc1CNS(=O)(=O)c1cc(-c2cc(C)no2)ccc1C` was “inactive”. The value for `CCCOc1ccc(Cc2c(O)nc(N)[nH]c2=O)cc1C` was “inactive”; that for `CCN(CC)c1ccc(NC(=O)CCc2nnc3ccc(N4CCCCC4)nn23)c(C)c1` was “inactive”; that for `COc1cccc2c1CCC(NC(C)=O)C2=O` (centres undefined) was “inactive”. As for `COC(=O)[C@H]1Cc2cnoc2C[C@]1(C)C(=O)O`, the B-score entry is “inactive”. The value for `COc1cc(OC)c(-n2c(C)cc(C=O)c2C)cc1Cl` was “inactive”. With `Cc1cc(C)c(C(=O)CSc2nc(C)cc(=O)[nH]2)c(C)c1` the entry was “inactive”; with `COc1ccc(C(=O)NC(=S)NNC(=O)c2c(-c3ccccc3)noc2C)cc1`, 133 (active); with `O=C(NCc1ccccc1Cl)c1csc2c1CCCCC2`, “inactive”. On to `COc1cccc(CNc2nc(C(F)(F)F)nc3ccccc23)c1`, for which the B-score entry is “inactive”. The value for `CC1CCN(C(=O)C2CCN(S(=O)(=O)N3CCC4(CC3)OCCO4)CC2)CC1` was “inactive”; that for `CCOCCCNC(=O)C(=O)NCCCOCC` was “inactive”.

In the case of `COc1ccc(NC(=O)CN(C)C(=O)c2ccc(COc3ccccc3)o2)cc1`, the B-score result was “inactive”. In the case of `OC(CNCc1ccc2c(c1)OCO2)COc1ccccc1` (centres undefined), the B-score result was “inactive”. Take `CCOc1ccc(S(=O)(=O)NCCC(=O)NCC(C)(C)N2CCOCC2)cc1`: the B-score result was “inactive”. For `CCc1noc(C)c1C(=O)NNC(=O)c1ccc(F)cc1`, the B-score result was “inactive”. With `COc1cc(CO)ccc1OCC(=O)Nc1cccc2ccccc12` the entry was “inactive”; with `CC(=O)NC1(c2ccc(F)cc2)CCN(C(=O)c2c(F)cccc2F)CC1`, “inactive”. The value for `O=C(CC(c1ccccc1)c1ccccc1)NCC(O)c1ccc([N+](=O)[O-])cc1` (centres undefined) was “inactive”; that for `O=C(c1c(F)cccc1F)N1CCN(c2ncc(Br)cn2)CC1` was 204 (active); that for `COc1ccc(CCN(C)C(=O)C2CCCN(Cc3ccc(OC)c(OC)c3)C2)cc1OC` (centres undefined) was “inactive”. With `c1ccc(C2CCC(N3CCC(N4CCCCC4)CC3)CC2)cc1` (centres undefined), the B-score was 123 (active). With `CCC(C)(C)NC(=O)C(c1ccc(O)cc1)N(Cc1ccco1)C(=O)CCC(=O)Nc1ccccn1` (centres undefined) the entry was “inactive”. With `CCC1(CC)Cc2ccccc2-c2nc(CCl)[nH]c(=O)c21` the entry was “inactive”; with `CCCC(C(=O)NC1CCCC1)N(C(=O)Cn1nnc(-c2ccc(C)o2)n1)c1cccc(O)c1` (centres undefined), “inactive”; with `CCOC(=O)c1cnn(Cc2ccccc2Cl)c1N`, “inactive”.

`OCCC1CN(Cc2ccccc2-c2ccco2)CCN1Cc1ccsc1` (centres undefined): the B-score was 44 (active).

In the case of `O=C(Nc1ccc(F)c(Cl)c1)C1CCN(S(=O)(=O)c2cccnc2)CC1`, the B-score result was “inactive”.

Regarding `COc1ccc(C(=O)NC2CCN(C(=S)NCCc3ccccc3)CC2)cc1`, the B-score entry is “inactive”.

Consider `COc1ccccc1NC(=O)CC(NCCN(C)C)C(=O)O` (centres undefined), for which the B-score result was “inactive”.

Regarding `Cc1onc(-c2c(Cl)cccc2Cl)c1C(=O)NNC(=O)c1c(-c2c(Cl)cccc2Cl)noc1C`, the B-score result was “inactive”. With `COc1ccc(N(CC(=O)N2CCCCCC2)S(=O)(=O)c2ccccc2)cc1`, the B-score entry is “inactive”. As for `COc1ccccc1N1CCN(c2nc(C)cc(=O)[nH]2)CC1`, the B-score entry is “inactive”. As to `Cc1ccc(C(=O)CCC(=O)N(C)CC(=O)Nc2c(Cl)cccc2Cl)cc1`, the B-score entry was “inactive”.

On to `COc1ccc(Cl)cc1C(=O)NNC(=O)c1nc2nc(C)cc(C)n2n1`, for which the B-score result is “inactive”. The value for `CC(C)(C)S(=O)(=O)c1ccccc1-c1noc(-c2ccccc2)c1C(N)=O` was “inactive”; that for `Cc1ccc(-c2nn(-c3ccccc3)cc2CN(Cc2ccccc2)C(=O)CCC(=O)O)o1` was “inactive”. With `CN(C)CCCN(C(=O)c1ccc(S(=O)(=O)N2CCCc3ccccc32)cc1)c1nc2ccc(F)cc2s1` the figure was 197 (active); with `COc1ccc(C(CNC(=O)c2ccc(S(=O)(=O)Nc3ccccc3F)cc2)N(C)C)cc1` (centres undefined), “inactive”; with `CCOc1ccc(CC(=O)NC2CCN(Cc3ccccc3)CC2)cc1`, “inactive”.

Take `O=C(NCc1ccccc1)C1=C[C@@H](c2ccccc2)C[C@@H](OCCCCO)O1`: the B-score result was “inactive”.

As to `CCCc1nc2c(C)cc(-c3nc4ccccc4n3C)cc2n1Cc1ccc(-c2ccccc2C(=O)O)cc1`, the B-score was 95 (active).

Consider `CCc1ccc(C(CNc2nc(C(F)(F)F)nc3ccccc23)N(C)C)cc1` (centres undefined), for which the B-score is 51 (active). With `CC1CCN(CC(=O)Nc2nccs2)CC1` the entry was “inactive”.

Take `Cc1ccc(CN2CCN(c3ccccc3Cl)CC2)o1`: the B-score result is “inactive”. As for `O=C(CNC(=O)COc1ccccc1)NCCc1ccccn1`, the B-score result is “inactive”.

As for `CC1(C)CC(=O)c2ccc(O)cc2O1`, the B-score result is “inactive”. With `CCc1cccc(C)c1NS(=O)(=O)c1cc(Br)cnc1N`, the B-score result was “inactive”. The value for `CC1CC(C)CN(CCCNC(=O)c2csc3c2CCCCC3)C1` (centres undefined) was 97 (active).

Regarding `CC12CCC(C(=O)N(NC(=O)c3ccccc3O)C1=O)C2(C)C` (centres undefined), the B-score result is “inactive”. With `COc1ccc(C)cc1NC(=O)Nc1ccccc1SC`, the B-score entry was “inactive”. On to `COc1cccc2cc(C(N)=O)/c(=N\NC(=O)c3ccccc3)oc12`, for which the B-score result is “inactive”. Turning to `COc1cccc(NC(=O)CN2CCN(CC(=O)Nc3ccccc3Cl)CC2)c1`, the B-score entry is “inactive”.

Regarding `CC1(C)N=C(c2ccccn2)C(C)(C)N1O`, the B-score entry was “inactive”. With `COc1ccc(-n2ncc3c(N4CCc5ccccc54)ncnc32)cc1` the figure was 64 (active); with `CSCc1nnc(NC(=O)c2ccc(S(=O)(=O)N3CCCCC3C)cc2)o1` (centres undefined), “inactive”.

`CN(C)CCN(C(=O)CN1C(=O)c2ccccc2C1=O)c1nc2cc3c(cc2s1)OCCO3`: the B-score entry was “inactive”. The value for `CNC(=O)COC(=O)c1cc(-c2ccc(OC)cc2)nc2ccccc12` was “inactive”; that for `CN1C(CC(=O)Nc2ccc(Br)cc2)c2ccccc2CC1(C)C` (centres undefined) was 109 (active); that for `CC(C)C(=O)Nc1cccc(NC(=S)NC(=O)C(c2ccccc2)c2ccccc2)c1` was “inactive”. As for `CCCn1c(CCNc2nc(-c3ccc(OC)cc3)cs2)nc2ccccc21`, the B-score entry was “inactive”. In the case of `CC(C)Sc1ncnc2c1cnn2-c1ccccc1`, the B-score entry was “inactive”. With `CCN(CC)c1ccc2cc(C(N)=O)/c(=N\NC(=O)c3ccncc3)oc2c1` the figure was 79 (active); with `Cc1ccc(NC(=O)c2csc3c2CCCC3)cc1`, “inactive”. As to `CCn1cc(-c2cc(C(=O)O)on2)c(C)n1`, the B-score entry is “inactive”. `O=C(NCc1cccnc1)c1cnc2ccccc2n1`: the B-score result is “inactive”. Turning to `CN(C)CCN(C(=O)C1CCCCC1)c1nc2cc3c(cc2s1)OCO3`, the B-score is 66 (active).

Consider `O=C(COc1ccc(Br)cc1F)NC1CCN(Cc2ccccc2)CC1`, for which the B-score result was “inactive”. For `Cc1ccc(CNC(=O)c2c(-c3ccccc3)noc2C)cc1`, the B-score entry is “inactive”. The value for `CCOC(=O)c1cc(C)nc(S(C)(=O)=O)c1C#N` was “inactive”; that for `Oc1c(Cl)cc(Cl)c(Cl)c1Cc1c(O)c(Cl)cc(Cl)c1Cl` was 53 (active).

For the compound `CCOc1ccccc1C1CC(c2ccccc2)Nc2nc(N)nn21` (centres undefined), the B-score entry is “inactive”. The value for `CCCCC(=O)NNC(=S)NC(=O)C(c1ccccc1)c1ccccc1` was 152 (active).

For `CN(C)C(=O)N1CCNCC1`, the B-score result is “inactive”. Turning to `CNc1[nH]ncc1[N+](=O)[O-]`, the B-score entry was “inactive”.

`O=C(NCc1ccccc1)C1=C[C@H](C2CC2)C[C@H](OCc2ccc(CO)cc2)O1`: the B-score entry was “inactive”.

`CCOC(=O)c1ccccc1NC(=O)c1c(N)n(C)c(=O)[nH]c1=O`: the B-score result was “inactive”. With `CC(=O)c1ccc(N2CCN(CC(O)c3ccccc3)CC2)cc1` (centres undefined), the B-score was 63 (active). The value for `CC1CCCN(S(=O)(=O)c2ccc(C(=O)Nc3nnc(-c4ccncc4)o3)cc2)C1` (centres undefined) was “inactive”.
